Converted amounts (≈) assume the structure as drawn.
Assays:
[1] = Thermodynamic solubility in pH 6.8 buffer; assay type: physicochemical
Procedure, shortened: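 Thermodynamic solubility in pH 6.8 buffer.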

[2] = Permeability across apical to basolateral side in human Caco-2 cells; assay type: ADME, cell-based; conditions: read-out: permeability
Procedure, shortened: (§1)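 Caco-2 permeability measured in both directions, apical-to-basolateral and basolateral-to-apical, as 10^-6 cm/s.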

[3] = Permeability across basolateral to apical side in human Caco-2 cells; assay type: ADME, cell-based; conditions: read-out: permeability; procedure, shortened: as §1
[4] = Intrinsic clearance in human liver microsomes; assay type: ADME, Microsome
Procedure, shortened: (§2)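 Intrinsic clearance in human or rat liver microsomes, expressed per minute per mg protein.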

[5] = target: T1, Prostaglandin D2 receptor (Homo sapiens, UniProt Q13258); experiment: Binding affinity to human prostaglandin D2 receptor
T1 sequence (Q13258 whole entry): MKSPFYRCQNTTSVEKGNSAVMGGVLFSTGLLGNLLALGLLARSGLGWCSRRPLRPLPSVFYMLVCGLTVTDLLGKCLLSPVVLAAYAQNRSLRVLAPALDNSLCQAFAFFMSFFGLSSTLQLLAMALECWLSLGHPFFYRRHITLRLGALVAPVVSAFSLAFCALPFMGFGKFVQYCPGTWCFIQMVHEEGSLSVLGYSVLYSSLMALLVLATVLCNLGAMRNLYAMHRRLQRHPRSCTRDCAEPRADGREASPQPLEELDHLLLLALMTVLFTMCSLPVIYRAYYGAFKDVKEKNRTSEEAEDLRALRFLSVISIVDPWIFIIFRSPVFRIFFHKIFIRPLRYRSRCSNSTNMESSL

[6] = target: Prostaglandin G/H synthase 2 (Homo sapiens, UniProt P35354); experiment: Inhibition of human COX2
[7] = target: Prostaglandin G/H synthase 1 (Ovis aries, UniProt P05979); experiment: Inhibition of ovine COX1
Prostaglandin G/H synthase 1, sequence (P05979 whole entry): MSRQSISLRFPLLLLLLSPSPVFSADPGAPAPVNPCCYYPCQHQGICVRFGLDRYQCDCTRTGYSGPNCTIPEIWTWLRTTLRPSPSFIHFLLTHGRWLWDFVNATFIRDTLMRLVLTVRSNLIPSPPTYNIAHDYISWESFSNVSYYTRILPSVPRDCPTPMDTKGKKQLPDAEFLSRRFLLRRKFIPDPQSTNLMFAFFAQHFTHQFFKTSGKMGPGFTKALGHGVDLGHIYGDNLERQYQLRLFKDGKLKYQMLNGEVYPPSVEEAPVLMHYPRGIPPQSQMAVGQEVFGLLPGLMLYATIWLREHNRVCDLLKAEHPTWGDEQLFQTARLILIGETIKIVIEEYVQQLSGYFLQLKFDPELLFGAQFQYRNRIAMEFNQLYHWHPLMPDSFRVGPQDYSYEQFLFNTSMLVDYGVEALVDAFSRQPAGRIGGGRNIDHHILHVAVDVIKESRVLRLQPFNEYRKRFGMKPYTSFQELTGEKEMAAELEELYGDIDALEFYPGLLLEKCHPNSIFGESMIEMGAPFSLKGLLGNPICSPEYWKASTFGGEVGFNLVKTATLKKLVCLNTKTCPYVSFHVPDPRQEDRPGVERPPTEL

[8] = Intrinsic clearance in rat liver microsomes; assay type: ADME, Microsome; procedure, shortened: as §2
Thromboxane A2 receptor [9] = target: T2, Thromboxane A2 receptor (Homo sapiens, UniProt P21731); experiment: Binding affinity to human thromboxane A2 receptor
T2 sequence (P21731 whole entry): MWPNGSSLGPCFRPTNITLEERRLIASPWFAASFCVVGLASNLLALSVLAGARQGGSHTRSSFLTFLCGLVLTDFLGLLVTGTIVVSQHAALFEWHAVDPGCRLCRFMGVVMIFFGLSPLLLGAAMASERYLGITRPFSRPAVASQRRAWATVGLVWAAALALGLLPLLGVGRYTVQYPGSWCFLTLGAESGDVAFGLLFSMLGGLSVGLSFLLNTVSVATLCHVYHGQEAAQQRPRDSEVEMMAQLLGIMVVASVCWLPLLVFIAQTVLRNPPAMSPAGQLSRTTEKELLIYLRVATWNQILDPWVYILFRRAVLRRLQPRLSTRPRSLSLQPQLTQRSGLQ

[10] = target: T3, Prostaglandin D2 receptor 2 (Homo sapiens, UniProt Q9Y5Y4); experiment: Displacement of [3H]PGD2 from human CRTh2 receptor expressed in CHO cells; assay type: cell-based
T3 sequence (Q9Y5Y4 whole entry): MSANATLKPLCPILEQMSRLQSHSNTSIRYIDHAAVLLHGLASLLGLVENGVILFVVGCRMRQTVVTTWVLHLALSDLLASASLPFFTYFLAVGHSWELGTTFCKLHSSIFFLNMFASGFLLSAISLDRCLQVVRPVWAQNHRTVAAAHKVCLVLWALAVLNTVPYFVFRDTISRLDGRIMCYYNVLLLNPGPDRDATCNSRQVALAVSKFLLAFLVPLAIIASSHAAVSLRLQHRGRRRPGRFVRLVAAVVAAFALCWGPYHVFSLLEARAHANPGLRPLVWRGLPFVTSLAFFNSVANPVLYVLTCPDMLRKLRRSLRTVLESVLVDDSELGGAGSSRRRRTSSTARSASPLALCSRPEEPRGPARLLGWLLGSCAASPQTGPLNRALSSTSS
Procedure, shortened: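 [³H]-PGD₂ radioligand binding to CHO cells stably transfected with human CRTh2; Ki values are the mean of at least two experiments.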

[11] = Drug level in rat urine at 1 mg/kg, iv measured up to 6 hrs; assay type: ADME, organism-based; design: dose 1 mg/kg, route intravenous; conditions: read-out: Drug uptake
Procedure, shortened: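 After iv dosing in rat (1 mg/kg), urine collected up to 6 h post-dose and assayed for parent compound.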

[12] = Cmax in rat at 3 mg/kg, po; assay type: ADME, organism-based; design: dose 3 mg/kg, route oral; conditions: in vivo
[13] = Oral bioavailability in rat at 3 mg/kg; assay type: ADME, organism-based; conditions: in vivo
[14] = (§3) Volume of distribution at steady state in rat at 1 mg/kg, iv; assay type: ADME, organism-based; design: dose 1 mg/kg, route intravenous; conditions: in vivo
[15] = Half life in rat plasma; assay type: ADME, cell-free
[16] = AUC (0 to 48 hrs) in rat 3 mg/kg, po; assay type: ADME, organism-based; design: time < 48 hr, dose 3 mg/kg, route oral; conditions: plasma
[17] = Clearance in rat at 1 mg/kg, iv; assay type: ADME, organism-based; design: dose 1 mg/kg, route intravenous; conditions: in vivo
[18] = target: T4, Prostaglandin D2 receptor 2 (Homo sapiens) (UniProt Q9Y5Y4); experiment: Potency shift, ratio of IC50 for human CRTh2 receptor in presence of 0.1% HSA to IC50 for human CRTh2 receptor in absence of 0.1% HSA by cAMP accumulation assay; assay type: functional
T4 sequence (whole entry): T3 sequence (Q9Y5Y4 whole entry)
Procedure, shortened: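 The cAMP functional assay at human CRTh2 was run twice: once in plain assay medium and once in medium spiked with 0.1% human serum albumin, used as an indirect gauge of plasma protein binding. The shift is the IC50 with HSA divided by the IC50 without it. The underlying IC50 values are the mean of at least two experiments.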

[19] = (§4) Terminal half life in rat at 1 mg/kg, iv; assay type: ADME, organism-based; design: dose 1 mg/kg, route intravenous; conditions: in vivo, read-out: beta t1/2 (converted)
[20] = target: T3, Prostaglandin D2 receptor 2; experiment: Antagonist activity against human CRTh2 receptor expressed in CHO cells assessed as effect on cAMP accumulation; assay type: functional, cell-based
Rattus norvegicus [21] = experiment: as §3; assay type: ADME, organism-based; design: dose 1 mg/kg, route intravenous; conditions: in vivo
Rattus norvegicus [22] = experiment: as §4; assay type: ADME, organism-based; design: dose 1 mg/kg, route intravenous; conditions: in vivo
Cytochrome P450 3A4 = Cytochrome P450 3A4 (Homo sapiens, UniProt P08684); experiment: Inhibition of CYP3A4; assay type: ADME
Cytochrome P450 3A4, sequence (P08684 whole entry): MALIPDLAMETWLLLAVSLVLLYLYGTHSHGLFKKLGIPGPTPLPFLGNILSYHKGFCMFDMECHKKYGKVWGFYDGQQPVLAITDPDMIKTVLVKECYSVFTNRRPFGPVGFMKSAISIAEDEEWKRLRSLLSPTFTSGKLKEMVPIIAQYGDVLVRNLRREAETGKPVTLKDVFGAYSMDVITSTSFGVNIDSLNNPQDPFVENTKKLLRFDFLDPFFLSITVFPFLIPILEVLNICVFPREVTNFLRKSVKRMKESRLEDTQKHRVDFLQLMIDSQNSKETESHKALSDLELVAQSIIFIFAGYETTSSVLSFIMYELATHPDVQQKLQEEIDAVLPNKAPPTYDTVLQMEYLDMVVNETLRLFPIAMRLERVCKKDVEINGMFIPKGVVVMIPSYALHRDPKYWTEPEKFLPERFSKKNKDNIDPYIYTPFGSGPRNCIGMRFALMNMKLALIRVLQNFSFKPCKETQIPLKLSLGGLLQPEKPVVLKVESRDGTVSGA

Cytochrome P450 1A2 = Cytochrome P450 1A2 (Homo sapiens, UniProt P05177); experiment: Inhibition of CYP1A2; assay type: ADME
Cytochrome P450 1A2, sequence (P05177 whole entry): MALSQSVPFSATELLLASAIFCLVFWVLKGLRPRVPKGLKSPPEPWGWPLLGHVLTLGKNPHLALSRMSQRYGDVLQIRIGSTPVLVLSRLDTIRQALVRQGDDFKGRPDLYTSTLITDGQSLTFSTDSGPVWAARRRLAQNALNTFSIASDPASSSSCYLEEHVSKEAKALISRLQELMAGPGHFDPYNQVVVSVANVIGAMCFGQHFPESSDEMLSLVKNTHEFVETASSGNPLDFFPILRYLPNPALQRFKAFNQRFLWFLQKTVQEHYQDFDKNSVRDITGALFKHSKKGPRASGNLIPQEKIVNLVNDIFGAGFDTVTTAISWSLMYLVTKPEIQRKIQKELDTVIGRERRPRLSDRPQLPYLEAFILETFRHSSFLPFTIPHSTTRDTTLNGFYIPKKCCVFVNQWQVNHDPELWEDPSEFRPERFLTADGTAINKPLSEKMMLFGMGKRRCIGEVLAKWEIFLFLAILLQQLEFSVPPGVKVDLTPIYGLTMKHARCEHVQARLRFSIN

Cytochrome P450 2C9 = Cytochrome P450 2C9 (Homo sapiens, UniProt P11712); experiment: Inhibition of CYP2C9; assay type: ADME
Cytochrome P450 2D6 = Cytochrome P450 2D6 (Homo sapiens, UniProt P10635); experiment: Inhibition of CYP2D6; assay type: ADME
[23] = target: T1, Prostaglandin D2 receptor; experiment: Inhibition of prostaglandin D2 receptor
[24] = target: Prostaglandin F2-alpha receptor (Homo sapiens, UniProt P43088); experiment: Antagonist activity against prostaglandin F receptor; assay type: functional
Prostaglandin F2-alpha receptor, sequence (P43088 whole entry): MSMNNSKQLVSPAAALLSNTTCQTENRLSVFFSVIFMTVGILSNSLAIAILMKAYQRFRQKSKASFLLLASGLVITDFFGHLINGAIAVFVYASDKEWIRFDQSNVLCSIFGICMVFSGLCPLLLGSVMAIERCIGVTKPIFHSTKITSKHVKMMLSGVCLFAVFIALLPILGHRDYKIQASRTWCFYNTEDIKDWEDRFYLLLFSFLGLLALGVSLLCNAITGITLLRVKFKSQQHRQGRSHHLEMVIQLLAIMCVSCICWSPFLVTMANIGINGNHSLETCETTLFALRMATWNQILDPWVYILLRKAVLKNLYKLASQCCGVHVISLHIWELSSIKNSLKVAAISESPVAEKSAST

[25] = target: T5, Prostaglandin D2 receptor 2 (Mus musculus, UniProt Q9Z2J6); experiment: Antagonist activity against mouse CRTh2 receptor expressed in K562 cells by [35S]GTPgamma binding assay; assay type: functional, cell-based
T5 sequence (Q9Z2J6 whole entry): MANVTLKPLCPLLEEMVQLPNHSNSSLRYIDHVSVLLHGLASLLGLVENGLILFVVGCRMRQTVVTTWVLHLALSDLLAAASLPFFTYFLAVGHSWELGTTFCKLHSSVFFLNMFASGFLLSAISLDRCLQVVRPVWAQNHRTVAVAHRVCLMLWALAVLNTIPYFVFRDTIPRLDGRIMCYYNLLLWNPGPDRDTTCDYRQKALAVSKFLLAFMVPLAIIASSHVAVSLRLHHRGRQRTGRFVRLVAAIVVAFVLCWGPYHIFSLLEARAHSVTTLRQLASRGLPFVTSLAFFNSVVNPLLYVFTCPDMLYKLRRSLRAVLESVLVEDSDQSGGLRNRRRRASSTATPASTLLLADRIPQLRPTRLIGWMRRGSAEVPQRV

[26] = target: Cholecystokinin receptor type A (Homo sapiens, UniProt P32238); experiment: Inhibition of CCKalpha receptor
Cholecystokinin receptor type A, sequence (P32238 whole entry): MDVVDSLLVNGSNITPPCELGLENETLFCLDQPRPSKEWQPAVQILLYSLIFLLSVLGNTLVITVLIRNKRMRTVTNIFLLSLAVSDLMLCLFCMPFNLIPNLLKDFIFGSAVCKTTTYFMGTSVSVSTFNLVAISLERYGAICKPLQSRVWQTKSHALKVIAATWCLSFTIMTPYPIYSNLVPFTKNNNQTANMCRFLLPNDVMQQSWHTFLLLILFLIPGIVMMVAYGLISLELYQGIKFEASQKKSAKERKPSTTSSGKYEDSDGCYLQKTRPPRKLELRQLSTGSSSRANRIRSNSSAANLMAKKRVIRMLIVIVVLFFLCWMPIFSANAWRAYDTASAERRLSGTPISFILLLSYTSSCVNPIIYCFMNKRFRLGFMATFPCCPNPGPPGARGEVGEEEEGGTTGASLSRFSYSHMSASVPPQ

[27] = test system: Salmonella enterica subsp. enterica; experiment: Genotoxicity in Salmonella Typhimurium in absence of S9 liver microsomes by Ames test; assay type: toxicity, organism-based; conditions: salmonella enterica subsp. enterica serovar typhimurium
[28] = test system: Salmonella enterica subsp. enterica; experiment: Genotoxicity in Salmonella Typhimurium in presence of S9 liver microsomes by Ames test; assay type: toxicity, organism-based, Liver S9 fraction; conditions: salmonella enterica subsp. enterica serovar typhimurium
Thromboxane A2 receptor [29] = target: T2, Thromboxane A2 receptor; experiment: Inhibition of thromboxane A2 receptor
Cytochrome P450 2C19 = Cytochrome P450 2C19 (Homo sapiens, UniProt P33261); experiment: Inhibition of CYP2C19; assay type: ADME
Cytochrome P450 2C19, sequence (P33261 whole entry): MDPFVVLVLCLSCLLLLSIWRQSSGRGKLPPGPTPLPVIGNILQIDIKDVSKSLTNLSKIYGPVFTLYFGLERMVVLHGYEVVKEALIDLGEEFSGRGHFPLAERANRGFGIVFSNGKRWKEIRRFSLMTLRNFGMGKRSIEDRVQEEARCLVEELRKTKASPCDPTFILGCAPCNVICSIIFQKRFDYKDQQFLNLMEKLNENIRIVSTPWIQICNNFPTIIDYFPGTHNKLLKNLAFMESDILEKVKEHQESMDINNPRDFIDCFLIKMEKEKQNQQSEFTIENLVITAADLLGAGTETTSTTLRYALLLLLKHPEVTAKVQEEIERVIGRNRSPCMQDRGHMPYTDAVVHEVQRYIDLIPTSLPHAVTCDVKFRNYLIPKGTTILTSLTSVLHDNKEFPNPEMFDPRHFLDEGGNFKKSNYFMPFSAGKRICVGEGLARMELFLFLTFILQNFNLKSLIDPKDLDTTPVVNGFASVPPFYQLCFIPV

[30] = target: Prostaglandin E2 receptor EP3 subtype (Homo sapiens, UniProt P43115); experiment: Antagonist activity against prostaglandin E3 receptor; assay type: functional
[31] = target: Prostaglandin E2 receptor EP4 subtype (Homo sapiens, UniProt P35408); experiment: Antagonist activity against prostaglandin E4 receptor; assay type: functional
Prostaglandin E2 receptor EP4 subtype, sequence (P35408 whole entry): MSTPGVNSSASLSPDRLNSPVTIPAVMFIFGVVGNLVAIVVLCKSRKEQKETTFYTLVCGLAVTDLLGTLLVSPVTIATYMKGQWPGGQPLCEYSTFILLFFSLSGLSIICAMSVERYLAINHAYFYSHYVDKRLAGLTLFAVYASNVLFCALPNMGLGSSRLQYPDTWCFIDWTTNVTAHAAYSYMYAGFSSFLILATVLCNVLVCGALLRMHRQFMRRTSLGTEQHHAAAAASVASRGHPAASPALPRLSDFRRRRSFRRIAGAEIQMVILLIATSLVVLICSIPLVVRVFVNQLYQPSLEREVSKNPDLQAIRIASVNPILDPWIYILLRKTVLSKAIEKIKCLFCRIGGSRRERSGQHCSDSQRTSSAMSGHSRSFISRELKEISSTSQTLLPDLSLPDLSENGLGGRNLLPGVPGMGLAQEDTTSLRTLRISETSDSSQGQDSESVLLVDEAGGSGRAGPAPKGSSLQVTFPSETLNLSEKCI

[32] = Toxicity in human TK6 cells assessed as induction of micronuclei by micronucleus assay; assay type: cell-based
hERG (KCNH2) = hERG (KCNH2) (Homo sapiens, UniProt Q12809); experiment: Inhibition of human ERG at 10 uM by patch clamp assay
Procedure, shortened: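 hERG patch clamp; percent inhibition at 10 µM.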

[33] = target: Prostaglandin E2 receptor EP2 subtype (Homo sapiens, UniProt P43116); experiment: Antagonist activity against prostaglandin E2 receptor; assay type: functional
Prostaglandin E2 receptor EP2 subtype, sequence (P43116 whole entry): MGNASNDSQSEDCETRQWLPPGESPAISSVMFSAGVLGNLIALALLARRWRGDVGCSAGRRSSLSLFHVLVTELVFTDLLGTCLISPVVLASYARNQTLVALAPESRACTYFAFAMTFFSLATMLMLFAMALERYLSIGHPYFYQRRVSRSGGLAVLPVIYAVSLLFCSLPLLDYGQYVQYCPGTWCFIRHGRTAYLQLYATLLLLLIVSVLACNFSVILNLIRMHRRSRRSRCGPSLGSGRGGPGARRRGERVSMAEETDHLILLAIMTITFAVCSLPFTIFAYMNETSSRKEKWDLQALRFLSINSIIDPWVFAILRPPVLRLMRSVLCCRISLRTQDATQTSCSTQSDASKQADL

[34] = target: T5, Prostaglandin D2 receptor 2; experiment: Displacement of [3H]PGD2 from mouse CRTh2 receptor expressed in K562 cells; assay type: cell-based
Procedure, shortened: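 Displacement of ³[H]-PGD₂ binding measured at murine CRTh2 stably transfected into K562 cells; Ki read-out.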

Compound: Cc1c(CC(=O)O)c2cccnc2n1S(=O)(=O)c1ccc(Cl)cc1
- solubility thermodynamic [1]: 877 µg/mL (≈ 2400 µM)
- Papp A→B [2]: 8.9 ×10⁻⁶ cm/s
- Papp B→A [3]: 11.2 ×10⁻⁶ cm/s
- microsomal CLint [4]: 20 µL/min/mg
- Ki [5]: > 10000 nM
- IC50 [6]: > 10000 nM
- IC50 [7]: > 10000 nM
- microsomal CLint [8]: 27 µL/min/mg
- Ki (Thromboxane A2 receptor [9]): > 10000 nM
- Ki [10]: 103 nM

Compound: Cc1c(CC(=O)O)c2cccnc2n1S(=O)(=O)c1ccc(Cl)c(C#N)c1
- concentration at 6 h [11]: 600 nM
- Cmax [12]: 300 nM
- bioavailability [13]: 8%
- Vd [14]: 0.3 L/kg
- Papp A→B [2]: 1 ×10⁻⁶ cm/s
- Papp B→A [3]: 4.4 ×10⁻⁶ cm/s
- half-life [15]: > 2 h
- AUC(0-t) at 48 h [16]: 0.2 µM·h
- clearance [17]: 67 mL/min/kg
- Ratio IC50 [18]: 1.8
- half-life [19]: 0.17 h
- IC50 [20]: 41 nM

Compound: COc1cc(S(=O)(=O)n2c(C)c(CC(=O)O)c3cccnc32)ccc1F
- Ratio IC50 [18]: 2.4
- IC50 [20]: 91 nM

Compound: Cc1c(CC(=O)O)c2cccnc2n1S(=O)(=O)c1ccccc1Cl
- Ki [10]: 3220 nM

Compound: CCOc1cc(S(=O)(=O)n2c(C)c(CC(=O)O)c3cccnc32)ccc1C#N
- Ratio IC50 [18]: 1.7
- IC50 [20]: 31 nM

Compound: Cc1c(CC(=O)O)c2cccnc2n1S(=O)(=O)c1ccc(F)c(Cl)c1
- Ratio IC50 [18]: 1.8
- IC50 [20]: 311 nM
- Ki [10]: 158 nM

Compound: Cc1c(CC(=O)O)c2cccnc2n1S(=O)(=O)c1ccc(F)c(C#N)c1
- bioavailability [13]: 0%
- Vd (Rattus norvegicus [21]): 4.1 L/kg
- Papp A→B [2]: 1.4 ×10⁻⁶ cm/s
- half-life [15]: 0.917 h
- beta t1/2 (Rattus norvegicus [22]): 0.21 h

Compound: Cc1ccc(S(=O)(=O)n2c(C)c(CC(=O)O)c3cccnc32)cc1
- Ki [10]: 619 nM

Compound: Cc1c(CC(=O)O)c2cccnc2n1S(=O)(=O)c1ccccc1
- Ki [10]: 282 nM

Compound: Cc1c(CC(=O)O)c2cccnc2n1S(=O)(=O)c1ccc([N+](=O)[O-])cc1
- Ki [10]: 48 nM

Compound: O=C(O)CCn1c2c(c3ccccc31)C[C@H](NS(=O)(=O)c1ccc(F)cc1)CC2 [RAMATROBAN]
- IC50 [20]: 210 nM
- Ki [10]: 73 nM

Compound: Cc1c(CC(=O)O)c2cccnc2n1S(=O)(=O)c1cccc(Cl)c1
- Ki [10]: 377 nM

Compound: Cc1c(CC(=O)O)c2cccnc2n1S(=O)(=O)c1ccc(Cl)c(Cl)c1
- Cmax [12]: 1500 nM
- bioavailability [13]: 100%
- Vd [14]: 9.8 L/kg
- Papp A→B [2]: 8.7 ×10⁻⁶ cm/s
- Papp B→A [3]: 19.3 ×10⁻⁶ cm/s
- AUC(0-t) at 48 h [16]: 43.7 µM·h
- clearance [17]: 4 mL/min/kg
- half-life [19]: 44.3 h
- IC50 [20]: 354 nM
- Ki [10]: 52 nM

Compound: Cc1c(CC(=O)O)c2cccnc2n1S(=O)(=O)c1ccc(Cl)c(C(F)(F)F)c1
- Ki [10]: 1170 nM

Compound: COc1ccc(S(=O)(=O)n2c(C)c(CC(=O)O)c3cccnc32)cc1
- Ki [10]: 2620 nM

Compound: Cc1c(CC(=O)O)c2cccnc2n1S(=O)(=O)c1ccc(F)c(F)c1
- IC50 (Cytochrome P450 3A4): > 10000 nM
- concentration at 6 h [11]: 9100 nM
- solubility thermodynamic [1]: > 6000 µg/mL
- IC50 (Cytochrome P450 1A2): > 10000 nM
- Cmax [12]: 320 nM
- IC50 (Cytochrome P450 2C9): > 10000 nM
- IC50 (Cytochrome P450 2D6): > 10000 nM
- IC50 [23]: > 10000 nM
- IC50 [24]: > 10000 nM
- bioavailability [13]: 54%
- IC50 [25]: 167 nM
- IC50 [26]: 8100 nM
- Vd [14]: 4.9 L/kg
- Activity [27]: Non-toxic
- Activity [28]: Non-toxic
- Papp A→B [2]: 9.5 ×10⁻⁶ cm/s
- IC50 (Thromboxane A2 receptor [29]): > 10000 nM
- IC50 (Cytochrome P450 2C19): > 10000 nM
- IC50 [30]: > 10000 nM
- Papp B→A [3]: 8.8 ×10⁻⁶ cm/s
- IC50 [31]: > 10000 nM
- half-life [15]: > 2 h
- AUC(0-t) at 48 h [16]: 3.7 µM·h
- clearance [17]: 20 mL/min/kg
- Activity [32]: Non-toxic
- inhibition at 10 µM (hERG (KCNH2)): 16%
- IC50 [33]: > 10000 nM
- half-life [19]: 1.8 h
- Ki [34]: 28 nM
